NR2E3 ag-1 = human photoreceptor-specific nuclear receptor agonism; Q9Y5X4; CHO-S Gal4-NCOR/VP16-NR2E3 two-hybrid, luciferase; inhibition of corepressor binding, % at 3.98 µM; actives 0.35% (n = 360,000); AID 602229;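 active = inhibition above the mean of all tested compounds plus 3 SD, cut at about 70% in these data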;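 also: 0% = DMSO with NR2E3 transfected cells and 100% = cells lacking NR2E3 construct; higher means lower luciferase signal from less NR2E3 corepressor binding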
rCAG binder = molecules binding r(CAG) RNA repeats; r(CAG) RNA repeat, TO-PRO-1 dye displacement fluorescence; inhibition, % at 3 µM; actives 1.3% (n = 370,000); AID 651821;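 active = inhibition above the plate cutoff, the mean of all test compounds on that plate plus 3 SD, cut at about 35% in these data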;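 also: 0% = DMSO alone and 100% = 100 µM mitoxantrone as full dye displacement; higher means more dye released from RNA so lower well fluorescence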
PG9 Ab binder = small molecules binding HIV-1 gp120 antibody PG9; TR-FRET gp120-PG9 antibody binding; inhibition, % at 6.7 µM; AID 624416; actives 0.43% (n = 360,000); in the data active = inhibition above about 8.5%
NR2E3 ag-2 = agonists of human nuclear receptor NR2E3; Q9Y5X4; GST-NR2E3/biotin-RetCOR TR-FRET, 1536-well; inhibition of corepressor binding, % at 4.78 µM; actives 0.12% (n = 320,000); AID 2300;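 active = percent inhibition above the cutoff of mean plus 3 SD of all tested compounds, set per screening campaign, cut at about 20% in these data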;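 also: 0% = DMSO wells and 100% = biotin wells as full block of FRET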
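Assay system: NR2E3–RetCOR corepressor complex. Quantity: 1.35 nM GST-NR2E3. Buffer or medium: pH 7.5 Tris-based buffer. Reagent: biotinylated RetCOR corepressor at 7 nM final. Schedule: 5 h at 4 °C. Detection: TR-FRET, emission read at 617 and 671 nm. Replicates: one well per compound, singlicate testing.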
NR1D1 modulator = modulators of human Rev-erb alpha DNA binding; actives 0.79% (n = 370,000); P20393; activity, % at 10 µM; Rev-erbα–FITC-DNA binding, fluorescence polarization, 90 min;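 active = activity above about 14%, limit read from the data; passing the limit was not always enough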;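 also: 0% = DMSO wells with 35 nM protein and 100% = DMSO wells with 750 nM protein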
Target sequence (P20393 whole entry, looked up): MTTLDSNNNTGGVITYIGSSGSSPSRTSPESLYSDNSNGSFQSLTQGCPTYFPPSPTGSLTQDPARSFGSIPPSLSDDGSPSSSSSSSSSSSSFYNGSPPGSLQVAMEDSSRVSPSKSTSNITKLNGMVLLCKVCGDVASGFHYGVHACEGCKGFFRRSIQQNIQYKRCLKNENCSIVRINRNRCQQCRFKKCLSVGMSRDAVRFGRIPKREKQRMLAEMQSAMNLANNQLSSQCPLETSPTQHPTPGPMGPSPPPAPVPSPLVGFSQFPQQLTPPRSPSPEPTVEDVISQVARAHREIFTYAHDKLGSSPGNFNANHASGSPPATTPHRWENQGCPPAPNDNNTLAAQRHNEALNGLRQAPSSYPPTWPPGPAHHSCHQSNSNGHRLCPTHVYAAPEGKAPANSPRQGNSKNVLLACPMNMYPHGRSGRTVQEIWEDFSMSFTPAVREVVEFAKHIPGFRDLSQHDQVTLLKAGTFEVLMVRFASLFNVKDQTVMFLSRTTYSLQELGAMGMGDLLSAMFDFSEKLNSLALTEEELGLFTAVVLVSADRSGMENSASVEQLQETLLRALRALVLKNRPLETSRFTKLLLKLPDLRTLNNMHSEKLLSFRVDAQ
NR2E3 ag conf = NR2E3 agonism confirmed in two-hybrid assay | shares compounds with NR2E3 ag-1 | CHO-S mammalian two-hybrid NR2E3-NCOR, luciferase luminescence | inhibition, % at 3.98 µM | actives 51% (n = 2,300) | AID 624378;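 active = average inhibition above a cutoff equal to the mean inhibition of all tested compounds plus one SD, cut at about 70% in these data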;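 also: 0% = DMSO in NR2E3 cells and 100% = DMSO in cells lacking NR2E3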
GAL4-VP16 luc = reduces GAL4-VP16 reporter signal in NR2E3 counterscreen | inhibition, % at 3.98 µM | CHO-S GAL4-VP16 luciferase reporter, luminescence | actives 29% (n = 2,300) | shares compounds with NR2E3 ag-1;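 active = mean inhibition above a cutoff equal to the average over all tested compounds plus one standard deviation, cut at about 70% in these data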;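 also: luciferase from a UAS reporter driven by GAL4-VP16 transactivation; 0% = DMSO with VP16-transfected cells and 100% = DMSO with cells lacking VP16; higher means less reporter light so more repression of VP16 activity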
Starred values were filed as active, the others as inactive; nt = not tested or not shown. In the library only some 2.6% were active in any assay of this set; here they are far more common.

SMILES	NR2E3 ag-1	rCAG binder	PG9 Ab binder	NR2E3 ag-2	NR1D1 modulator	NR2E3 ag conf	GAL4-VP16 luc
COc1ccc(C2C=CC(=O)CC2)c(OC)c1 (stereo not given)	5	4	2	nt	0	nt	nt
CCc1ccc(S(=O)(=O)Nc2cc3c(cc2C)n(C)c(=O)n3C)cc1	98*	-1	2	1	-1	83*	69
C[C@]12C=CC(=O)C=C1CCC1C2C(=O)C[C@@]2(C)C1CC[C@]2(O)C(=O)CO (stereo not given in full)	nt	nt	nt	nt	-2	nt	nt
COc1ccc(NC(=S)N(CCCN2CCOCC2)Cc2ccco2)cc1	-7	-6	-1	-1	5	nt	nt
CC(C)(C)S(=O)N1C[C@H]2CC(=O)C=C2[C@@H]1CCO (stereo not given in full)	nt	2	0	nt	-1	nt	nt
CN1c2ccccc2Sc2ccc(CC(=O)O)cc21	nt	nt	nt	nt	0	nt	nt
COc1ccc(CC(=O)Nc2ccncc2Cl)cc1	92*	-1	0	-2	-4	87*	71*
Cc1cc(-c2cc(C(=O)O)c3ccccc3n2)c(C)s1	3	2	0	2	-4	nt	nt
CSc1cccc(NS(=O)(=O)c2ccc(-c3coc(C)n3)cc2)c1	93*	3	-1	-1	-3	77*	60
CC1CCCCN1S(=O)(=O)c1ccc2[nH]c(=O)cc(C(=O)NCCCN3CCCCCC3)c2c1 (stereo not given)	-8	9	1	-1	-4	nt	nt
Cc1sc(NC(=O)C2CCCCC2C(=O)O)c(C(N)=O)c1-c1ccccc1 (stereo not given)	-100	15	-4	2	-3	nt	nt
CC(=O)CSc1nnc(-c2cnccn2)n1-c1ccccc1	-6	1	0	nt	3	nt	nt
Cc1ccccc1C(=O)N1CCN(c2ccc(NC(=O)c3ccc4c(c3)OCO4)cc2)CC1	75*	-3	-1	-1	0	91*	60
CC(=O)c1c(C)[nH]c(C(=O)COc2cc(C)ccc2C(C)C)c1C	85*	3	0	-1	-3	91*	79*
Cc1ccc(-c2c(C#N)c(N)n(-c3ccc(C)cc3)c(=O)c2C#N)cc1	-11	4	4	2	-2	nt	nt
O=C(NC(NC(=S)Nc1ccccc1Cl)C(Cl)(Cl)Cl)c1cccc(Cl)c1 (stereo not given)	15	18	-1	1	0	nt	nt
Cc1cccc(CNC(=O)C(C)n2nc(C)c3c(C)n(-c4ccccc4)nc3c2=O)c1 (stereo not given)	-7	-6	-3	-6	2	nt	nt
c1ccc(-c2nc(NCc3ccco3)c3ccccc3n2)nc1	83*	-1	-2	0	-2	11	-2
COCc1cc(N2CCNC[C@@H]2C)ccc1N1CCS(=O)(=O)CC1	nt	3	2	nt	-5	nt	nt
CCCCN(C(C)=O)c1ccc2c(c1)C1CC2CCN1C(=O)OCc1ccccc1 (stereo not given)	68	-3	0	nt	-1	91*	69
CC(C(=O)N1CCN(c2ccc(Cl)cc2)CC1)c1ncc(C(F)(F)F)cc1Cl (stereo not given)	81*	-10	0	10	-3	76*	51
CC(C)(C)c1ccc(CSc2nc(N)cc(=O)[nH]2)cc1	96*	nt	nt	0	nt	76*	54
O=C(O)C(Cc1ccccc1)n1cccc1 (stereo not given)	-22	6	0	0	-5	nt	nt
COc1cccc(CNC(=O)COC(=O)c2ccc(-c3ccc(O)cc3)cc2)c1	-14	8	-1	nt	-7	nt	nt
COc1ccc(NS(=O)(=O)c2ccc(-c3coc(C)n3)cc2)cc1OC	108*	3	-3	2	-4	99*	87*
Cc1cc(C)c(S(=O)(=O)NCc2ccncc2)c(C)c1	69	-3	0	-5	1	88*	77*
N#CC1=C2SCN(c3ccccc3)CN2C(=O)CC1c1cccs1 (stereo not given)	-24	28	4	13	3	nt	nt

Screening results (PubChem BioAssay)
